This excerpt belongs to a sample that is enriched for hits.
pCIP destab = compounds decreasing mouse p/CIP protein stability | Q05BA5 | F442A p/CIP-EGFP cells, EGFP fluorescence, 16 h | decrease of EGFP signal, % at 10 µM | 0.01% of 290,000 active | AID 1984;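 active means EGFP signal decrease of at least 30% at 10 µM or well 3 SD below plate mean, unless failing retest; inactive means the rest, including hits failing retest or dose response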
UPR XBP1 act = activators of adaptive arm of unfolded protein response (XBP1). CHO-XBP1 luciferase reporter, IRE1-XBP1 UPR activation, luminescence; percent of tunicamycin response, DMSO as zero. activation, % at 20 µM. 0.33% of 330,000 active. AID 463104;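 active means versus positive control, 20 µM dose yields 30% or more activation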;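 further: 100% = tunicamycin at 10 µg/mL and 0% = DMSO only wells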
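Material: IRE1-XBP1 luciferase reporter CHO line / Quantity: one thousand reporter cells per well / Buffer or medium: F12 with 10% serum / Compound: 20 µM single concentration, DMSO 1% / Times: 6 h treatment, 37 °C / Detection: Steady-Glo luciferase glow luminescence, 10 min after reagent addition / Benchmarks: tunicamycin high, DMSO low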
CHOP inh = blocks CHOP induction under ER stress; 3.8% of 220,000 active; CHO-K1 CHOP-promoter luciferase, tunicamycin-induced, 15-18 h; inhibition, % at 10 µM;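 active means compounds that reduced the stress-induced luciferase reporter signal by more than about 70% of percent inhibition, limit read from the data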;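 further: 0% = tunicamycin plus vehicle and 100% = wells without tunicamycin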
CHOP UPR activ = apoptotic UPR (CHOP) activation; activation, % at 10 µM; 0.34% of 330,000 active; CHO-CHOP luciferase reporter, luminescence; percent of tunicamycin response over DMSO baseline;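 active means at 10 µM dose, activation of 40% or more, normalized to positive control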;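 further: 100% = tunicamycin at 10 µg/mL and 0% = DMSO alone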
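System: CHO-CHOP luciferase reporter cell line; amount: 500 cells/well; buffer or medium: F12 medium containing 10% fetal bovine serum; incubation: 6 h compound exposure at 37 °C after overnight seeding; measured by: luciferase luminescence after 10 min with Steady-Glo reagent; evaluation: % reporter activation, DMSO baseline versus tunicamycin full activation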
Dynein cargo inh = dynein cargo transport inhibition | 3617.4 mouse cells, GR-EGFP nuclear translocation imaging; test concentration mostly 20 µM; stimulated with dexamethasone, 1 µM; active compounds read low | z-score, hits read low | 0.47% of 220,000 active;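 active means plate z-score of nuclear minus cytoplasmic receptor signal below a set negative limit, without overly bright fluorescence or cell loss, cut at about -3.5 in these data, passing the limit was not always enough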;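 further: z-score of nuclear minus cytoplasmic ring GR-EGFP intensity difference per well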
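Also added – dexamethasone, 1.0 µM final · Buffer or medium – tet-free, stripped-serum medium · Schedule – induction 48 h, compound 1 h, agonist 30 min · Detection – formaldehyde fixation, Hoechst nuclear stain, 10x automated fluorescence imaging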
Beta2AR agonist = agonists of human beta-2 adrenergic receptor inducing internalization; P07550; response, % (no concentration beside the values); 0.43% of 340,000 active; Am2.2-beta2AR cells, FAP receptor internalization, flow cytometry;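 active means response above a set limit, near 3 SD of response in nonfluorescent compounds, cut at about 42% in these data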
CHOP confirm = confirmation of CHOP induction inhibitors; shares compounds with CHOP inh; CHO-CHOP promoter luciferase reporter, tunicamycin-induced, luminescence; inhibition, % at 10 µM; 45% of 2,100 active;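 active means mean of three repeat readings of reporter signal inhibition above a set limit, cut at about 70% in these data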;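 further: 0% = tunicamycin plus vehicle and 100% = wells lacking tunicamycin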
The depositor's hits bear a star; x = no result shown.

SMILES	pCIP destab	UPR XBP1 act	CHOP inh	CHOP UPR activ	Dynein cargo inh	Beta2AR agonist	CHOP confirm
O=C(COC(=O)c1cccc(NC(=O)c2ccco2)c1)c1ccc(Br)cc1	-4	1	105*	1	-0.46	-8	37
C=C(C)COc1ccc(-c2[nH]ncc2Oc2ccccc2OCC)c(O)c1	-12	-2	107*	1	-0.49	1	107*
CC(=O)Oc1cc2oc(=O)c3c(c2cc1Cl)CCC3	-1	-2	99*	1	3.2	-2	6
CCOC(=O)/C=c1\s/c(=C\c2sccc2C)c(=O)n1CC(=O)NCc1ccc(C)cc1	-2	64*	99*	54*	-1	x	20
C[C@H](CO)N1C[C@H](C)[C@@H](CN(C)Cc2ccc3c(c2)OCO3)Oc2ccc(NS(C)(=O)=O)cc2C1=O	x	-3	x	1	x	4	x
COc1cc(OC)c(/C=C2/C(=O)Nc3ccccc32)c(OC)c1	x	x	13	x	x	x	x
CCNC(=S)N/N=C/c1cc(Br)cc(Br)c1OC	4	-1	102*	-1	-0.87	9	80*
C=CCc1cccc(/C=N/NC(=O)CCC(=O)Nc2ccc(F)cc2)c1O	-23	-3	102*	-2	-0.56	4	29
CC1CCN(S(=O)(=O)c2ccc3c(c2)C(=NO)c2cc(S(=O)(=O)N4CCC(C)CC4)ccc2-3)CC1	x	-12	108*	-10	1.9	9	138*
CC1=Nc2nc(N3CCCCC3)c(C#N)c3c4c(nc(c23)N1)N(c1ccc(C(C)C)cc1)C(=O)C4	-17	-3	108*	3	-0.67	-8	83*
CCCN(C(=O)CCl)C1=CCCCC1	4	-8	30	1	-0.26	4	x
COc1ccc(N2CCN(C(=O)CSc3nnc4n3C(C)(C)Cc3ccccc3-4)CC2)cc1	-12	-2	31	-1	-0.59	-1	x
C=C(C)Cn1c(N2CCC(Cc3ccccc3)CC2)nc2c1c(=O)[nH]c(=O)n2C	-4	0	99*	2	0.72	6	125*
Cc1ccc(O)c(C(=O)CC(=O)c2cccc(F)c2)c1	-1	1	108*	23	0.69	3	53
O=C(Nc1ccc(N2CCOCC2)c(Cl)c1)c1ccc(Br)o1	-5	3	x	7	-0.51	10	x
OC[C@H]1O[C@@H](n2cnc3c(Nc4ccccc4)ncnc32)C(O)[C@H]1O (stereo partly specified)	x	x	3	x	x	x	x
Cc1ccc(-c2nnc(-c3cccc(Br)c3)o2)cc1	-4	0	5	9	-1	-7	x
O=C(c1ccccc1)N1CCN(Cc2c[nH]c3ccccc23)CC1	0	1	36	1	-0.35	3	x
CCS(=O)(=O)c1ccc2c(c1)N(S(C)(=O)=O)CC(C(=O)NC1CC1)O2 (stereo unspecified)	-8	0	-36	0	-0.41	-4	x
N/C(=N\N=C\c1ccc(Br)o1)c1nonc1N	-2	3	-9	3	0.31	-2	x
COc1ccc(C(=O)/C=C/C(=O)N(CC(=O)NC2CCCCC2)Cc2cccs2)c(O)c1	-14	-9	108*	-9	-3.4	115*	119*
CCOc1ccc2nc(NC(=O)CSc3nnnn3C3CCCCC3)sc2c1	-14	-1	107*	1	1.4	-5	110*
O=C(N/N=C/c1ccc(F)cc1)c1c(O)c2ccccc2[nH]c1=O	-2	8	101*	3	0.23	7	72*
COc1ccc(CCN2C(=O)c3[nH]nc(-c4ccccc4O)c3C2c2cccc(Cl)c2)cc1 (stereo unspecified)	-8	6	104*	2	1.5	24	88*
COc1cc(C(=O)N2CCNCC2)cc(OC)c1OC	2	-1	x	0	x	-6	x
SMILES	pCIP destab	UPR XBP1 act	CHOP inh	CHOP UPR activ	Dynein cargo inh	Beta2AR agonist	CHOP confirm
COc1ccccc1-c1nnc(NC(=O)c2ccc(S(=O)(=O)N(C)Cc3ccccc3)cc2)o1	-2	1	97*	24	0.58	x	97*
C/C(=N\NC(=O)c1cccnc1)c1cc2ccccc2o1	0	-2	9	-1	0.36	3	x
O=C(NCc1ccccc1Cl)c1ccc(S(=O)(=O)Nc2cccc(C(F)(F)F)c2)cc1	-9	-5	98*	0	-0.67	3	110*
O=[N+]([O-])c1ccc(COc2ccc(-c3[nH]ncc3-c3ccccc3)c(O)c2)cc1	-12	-4	99*	-1	-0.69	-6	102*
CCOc1ccc(/C=N/NC(=O)c2cc(-c3ccco3)nc3ccccc23)cc1	-4	28	104*	5	2	-1	95*
O=C(Nc1ccc(OC(F)F)cc1)Nc1cccc(C(F)(F)F)c1	-16	11	110*	9	-0.68	8	86*
COc1cccc(Oc2ccc(C(F)(F)F)cc2N)c1	10	2	54	2	0.02	12	x
O=C(Nc1ccc(S(=O)(=O)N2CCCC2)cc1)C1CCN(S(=O)(=O)c2ccc(F)cc2)CC1	x	-2	x	-1	x	1	x
O=C(CNc1cccc(C(F)(F)F)c1)N/N=C/c1cccc(Br)c1	-12	-1	99*	0	0.74	2	108*
CC(C)C[C@H](NC(=O)OC(C)(C)C)C(=O)N/N=C/C1=Cc2ccccc2OC1C (stereo partly specified)	-1	4	103*	-1	-0.19	3	91*
Cc1cc(C)nc(SCC(=O)N(C)CC(=O)Nc2ccccc2Br)n1	x	-5	x	-4	x	-3	x
S=c1[nH]nc(-c2cccc(Cl)c2)n1CCN1CCCCC1	2	-2	9	1	-1.2	-2	x
O=C(CCc1nc2ccccc2c(=O)[nH]1)NNC(=O)COc1ccc(Br)cc1	x	-2	x	-1	x	-3	x
O=C(CCl)Nc1cn(-c2ccccc2)nc1-c1ccc(F)cc1	-8	-5	105*	15	0.26	4	100*
CC/C(=N/Nc1cccc(C)c1)c1cnnc(SC)n1	-9	3	97*	1	-0.13	11	-71
CCCN1C(=O)C(=O)c2cc(C)ccc21	x	16	x	2	x	13	x
CNC(=O)N(O)C1N(/N=C/c2c(F)cccc2Cl)C(=S)SC1(C)C (stereo unspecified)	2	-2	x	0	x	-8	x

Screens deposited in PubChem by several laboratories.
